In ChEMBL document CHEMBL4130549, “Synthesis and bioactivities study of new antibacterial peptide mimics: The dialkyl cationic amphiphiles” (Eur J Med Chem, 2018):
Activity calls are given as the source filed them. The rule behind the calls is not given here.

Experiments:
Staphylococcus aureus [1] = test: Antibacterial activity against methicillin-resistant Staphylococcus aureus isolate M4 after 16 to 20 hrs by broth microdilution method; format: functional
Procedure, shortened: (§1)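 CLSI broth microdilution in cation-adjusted Mueller-Hinton broth. A 4-6 h culture was diluted to about 10⁶ CFU/mL and mixed 1:1 with twofold compound dilutions (256–0.5 µg/mL before mixing) prepared from aqueous stocks. Plates were incubated at 37 °C for 16-20 h. Each concentration was tested in duplicate, and the experiment was repeated at least twice.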

Klebsiella pneumoniae [2] = test: Antibacterial activity against carbapenemase-producing Klebsiella pneumoniae isolate K8 after 16 to 20 hrs by broth microdilution method; format: functional
Procedure, shortened: (§2)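 Broth microdilution per CLSI in cation-adjusted Mueller-Hinton broth; 4-6 h cultures (~10⁸ CFU/mL) diluted to ~10⁶ CFU/mL and mixed 1:1 with twofold dilutions of water-dissolved compound (256 to 0.5 µg/mL). Incubated 16-20 h at 37 °C; MIC read visually. Each concentration run in duplicate, whole experiment repeated at least twice. MRSA, KPC and NDM-1 strains were clinical isolates.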

Staphylococcus aureus [3] = test: Antibacterial activity against methicillin-resistant Staphylococcus aureus isolate M8 after 16 to 20 hrs by broth microdilution method; format: functional; procedure, shortened: as §1
Staphylococcus aureus [4] = test: Antibacterial activity against methicillin-resistant Staphylococcus aureus isolate M2 after 16 to 20 hrs by broth microdilution method; format: functional; procedure, shortened: as §1
Staphylococcus aureus [5] = test: Antibacterial activity against Staphylococcus aureus ATCC 29213 after 16 to 20 hrs by broth microdilution method; format: functional; procedure, shortened: as §1
Staphylococcus aureus [6] = test: Antibacterial activity against methicillin-resistant Staphylococcus aureus isolate M1 after 16 to 20 hrs by broth microdilution method; format: functional; procedure, shortened: as §1
Enterobacteriaceae [7] = test: Antibacterial activity against NDM-1-producing Enterobacteriaceae isolate N3 after 16 to 20 hrs by broth microdilution method; format: functional; procedure, shortened: as §2
Staphylococcus aureus [8] = test: Antibacterial activity against methicillin-resistant Staphylococcus aureus isolate M3 after 16 to 20 hrs by broth microdilution method; format: functional; procedure, shortened: as §1
Staphylococcus aureus [9] = test: Antibacterial activity against methicillin-resistant Staphylococcus aureus isolate M7 after 16 to 20 hrs by broth microdilution method; format: functional; procedure, shortened: as §1
Enterococcus faecalis = test: Antibacterial activity against Enterococcus faecalis after 16 to 20 hrs by broth microdilution method; format: functional; procedure, shortened: as §2
Staphylococcus aureus [10] = test: Bactericidal activity against methicillin-resistant Staphylococcus aureus after 20 to 24 hrs in presence of 50% plasma by broth microdilution method; format: functional, organism-based
Procedure, shortened: (§3)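 MRSA at 10⁵ CFU/mL in 50% Mueller-Hinton broth plus 50% sheep serum, plasma or defibrinated whole blood. Serum and plasma were separated by centrifugation at 3,500 rpm for 10 min. Aqueous compound dilutions (512–4 µg/mL before mixing) were combined 1:3 with the suspension and incubated 20-24 h at 37 °C. Wells were plated on Mueller-Hinton agar for a further 20-24 h; MBC was taken as no colonies.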

[11] = Hemolytic activity in sheep RBC after 1 hr; format: ADME, cell-based, Ovis aries, Erythrocyte; details: sheep red blood cells (erythrocytes)
Procedure, shortened: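 Sheep RBCs suspended at 5% in PBS; 150 µL added to 50 µL compound dilutions (5120 to 10 µg/mL series). Incubated 1 h at 37 °C, then centrifuged; supernatant absorbance read at 540 nm. Lysis (%) = (A−A0)/(Atotal−A0)×100, with untreated 5% RBC as A0 and 0.1% Triton X-100 as total.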

Klebsiella pneumoniae [12] = test: Antibacterial activity against carbapenemase-producing Klebsiella pneumoniae isolate K2 after 16 to 20 hrs by broth microdilution method; format: functional; procedure, shortened: as §2
Escherichia coli [13] = test: Induction of outer membrane permeabilization in Escherichia coli ATCC 25922 at 20 ug/ml measured every 2 mins for 12 mins by NPN staining based fluorescence assay; format: functional, organism-based
Procedure, shortened: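 Mid-log E. coli (~10^8 CFU/mL) in black plates pre-incubated about 40 min with NPN (10 µM, 50 µL). Baseline read 8 min (ex 350/em 420 nm), then compound added to 20 µg/mL final and fluorescence followed every 2 min for 12 min. Water-treated control.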

Klebsiella pneumoniae [14] = test: Antibacterial activity against carbapenemase-producing Klebsiella pneumoniae isolate K5 after 16 to 20 hrs by broth microdilution method; format: functional; procedure, shortened: as §2
Salmonella enterica = test: Antibacterial activity against Salmonella enterica after 16 to 20 hrs by broth microdilution method; format: functional; procedure, shortened: as §2
Escherichia coli [15] = test: Induction of inner membrane permeabilization in Escherichia coli ATCC 25922 at 20 ug/ml measured every 2 mins for 12 mins by propidium iodide staining based fluorescence assay; format: functional, organism-based
Procedure, shortened: (§4)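 Mid-log cells (~10^8 CFU/mL) pre-incubated with propidium iodide (10 µM, 50 µL), 30 min for S. aureus and 40 min for E. coli. Fluorescence (ex 535/em 617 nm) read for 8 min, then compound added to 20 µg/mL final and monitored every 2 min for 12 min. Water-treated control.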

Staphylococcus aureus [16] = test: Antibacterial activity against methicillin-resistant Staphylococcus aureus after 16 to 20 hrs by broth microdilution method; format: functional; procedure, shortened: as §1
Klebsiella pneumoniae [17] = test: Antibacterial activity against carbapenemase-producing Klebsiella pneumoniae isolate K7 after 16 to 20 hrs by broth microdilution method; format: functional; procedure, shortened: as §2
Staphylococcus aureus [18] = test: Bactericidal activity against methicillin-resistant Staphylococcus aureus after 20 to 24 hrs in presence of 50% blood by broth microdilution method; format: functional, organism-based; procedure, shortened: as §3
Staphylococcus aureus [19] = test: Induction of inner membrane permeabilization in Staphylococcus aureus ATCC 29213 at 20 ug/ml measured every 2 mins for 12 mins by propidium iodide staining based fluorescence assay; format: functional, organism-based; procedure, shortened: as §4
Klebsiella pneumoniae [20] = test: Antibacterial activity against carbapenemase-producing Klebsiella pneumoniae after 16 to 20 hrs by broth microdilution method; format: functional; procedure, shortened: as §2
Staphylococcus aureus [21] = test: Ratio of MBC for methicillin-resistant Staphylococcus aureus in presence of 50% blood to MBC for methicillin-resistant Staphylococcus aureus; format: functional; procedure, shortened: as §3
Klebsiella pneumoniae [22] = test: Antibacterial activity against carbapenemase-producing Klebsiella pneumoniae isolate K1 after 16 to 20 hrs by broth microdilution method; format: functional; procedure, shortened: as §2
Staphylococcus aureus [23] = test: Ratio of MBC for methicillin-resistant Staphylococcus aureus in presence of 50% serum to MBC for methicillin-resistant Staphylococcus aureus; format: functional; procedure, shortened: as §3
Staphylococcus aureus [24] = test: Bactericidal activity against methicillin-resistant Staphylococcus aureus after 20 to 24 hrs by broth microdilution method; format: functional
Procedure, shortened: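 For MBC, 20 µL from wells of the broth microdilution MIC plate showing little or no turbidity was plated on agar and incubated 20-24 h at 37 °C. MBC was the lowest concentration giving no colonies.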

Staphylococcus aureus [25] = test: Antibacterial activity against methicillin-resistant Staphylococcus aureus isolate M6 after 16 to 20 hrs by broth microdilution method; format: functional; procedure, shortened: as §1
Enterobacteriaceae [26] = test: Antibacterial activity against NDM-1-producing Enterobacteriaceae isolate N4 after 16 to 20 hrs by broth microdilution method; format: functional; procedure, shortened: as §2
Enterobacteriaceae [27] = test: Antibacterial activity against NDM-1-producing Enterobacteriaceae isolate N5 after 16 to 20 hrs by broth microdilution method; format: functional; procedure, shortened: as §2
Staphylococcus aureus [28] = test: Antibacterial activity against methicillin-resistant Staphylococcus aureus isolate M5 after 16 to 20 hrs by broth microdilution method; format: functional; procedure, shortened: as §1
Staphylococcus aureus [29] = test: Antibacterial activity against methicillin-resistant Staphylococcus aureus isolate M9 after 16 to 20 hrs by broth microdilution method; format: functional; procedure, shortened: as §1

Compound | MIC (Staphylococcus aureus [1]) | MIC (Klebsiella pneumoniae [2]) | MIC (Staphylococcus aureus [3]) | MIC (Staphylococcus aureus [4]) | MIC (Staphylococcus aureus [5]) | MIC (Staphylococcus aureus [6]) | MIC (Enterobacteriaceae [7]) | MIC (Staphylococcus aureus [8]) | MIC (Staphylococcus aureus [9]) | MIC (Enterococcus faecalis) | Activity (Staphylococcus aureus [10]) | HC50 at 1 h [11] | MIC (Klebsiella pneumoniae [12]) | Activity (Escherichia coli [13]) | MIC (Klebsiella pneumoniae [14]) | MIC (Salmonella enterica) | Activity (Escherichia coli [15]) | MIC (Staphylococcus aureus [16]) | MIC (Klebsiella pneumoniae [17]) | Activity (Staphylococcus aureus [18]) | also measured
CCCCCCCCCCN(CCCCCCCCCC)C(=O)[C@@H](N)CCCN=C(N)N.Cl.Cl.Cl | 2 µg/mL | 4 µg/mL | 2 µg/mL | 1 µg/mL | 2 µg/mL | 2 µg/mL | 4 µg/mL | 2 µg/mL | 2 µg/mL | 2 µg/mL | Active | 87 µg/mL | 4 µg/mL | Active | 4 µg/mL | 4 µg/mL | Active | 2 µg/mL | 4 µg/mL | inactive | Activity (Staphylococcus aureus [19]): Active; MIC (Klebsiella pneumoniae [20]): 4 µg/mL; Ratio (Staphylococcus aureus [21]): 8 - 16; MIC (Klebsiella pneumoniae [22]): 4 µg/mL; Ratio (Staphylococcus aureus [23]): 1 - 2; MBC (Staphylococcus aureus [24]): 4 to 8 µg/mL; MIC (Staphylococcus aureus [25]): 2 µg/mL; MIC (Enterobacteriaceae [26]): 4 µg/mL; MIC (Enterobacteriaceae [27]): 4 µg/mL; MIC (Staphylococcus aureus [28]): 2 µg/mL; MIC (Staphylococcus aureus [29]): 2 µg/mL
CCCCCCCCCN(CCCCCCCCC)C(=O)[C@@H](N)CCCN=C(N)N.Cl.Cl.Cl | 1 µg/mL | 4 µg/mL | 2 µg/mL | 1 µg/mL | 1 µg/mL | 2 µg/mL | 4 µg/mL | 1 µg/mL | 2 µg/mL | 2 µg/mL | Active | 119 µg/mL | 4 µg/mL | Active | 4 µg/mL | 4 µg/mL | Active | 2 µg/mL | 4 µg/mL | inactive | Activity (Staphylococcus aureus [19]): Active; MIC (Klebsiella pneumoniae [20]): 4 µg/mL; Ratio (Staphylococcus aureus [21]): 8 - 16; MIC (Klebsiella pneumoniae [22]): 4 µg/mL; Ratio (Staphylococcus aureus [23]): 1 - 2; MBC (Staphylococcus aureus [24]): 4 to 8 µg/mL; MIC (Staphylococcus aureus [25]): 2 µg/mL; MIC (Enterobacteriaceae [26]): 4 µg/mL; MIC (Enterobacteriaceae [27]): 4 µg/mL; MIC (Staphylococcus aureus [28]): 2 µg/mL; MIC (Staphylococcus aureus [29]): 2 µg/mL
CCCCCCCCN(CCCCCCCC)C(=O)[C@@H](N)CCCCN.Cl.Cl | 1 µg/mL | 1 µg/mL | 1 µg/mL | 1 µg/mL | 2 µg/mL | 1 µg/mL | 8 µg/mL | 1 µg/mL | 0.5 µg/mL | 2 µg/mL | Active | 225 µg/mL | 2 µg/mL | Active | 2 µg/mL | 4 µg/mL | Active | 0.5 µg/mL | 2 µg/mL | inactive | Activity (Staphylococcus aureus [19]): Active; MIC (Klebsiella pneumoniae [20]): 1 µg/mL; Ratio (Staphylococcus aureus [21]): 8 - 16; MIC (Klebsiella pneumoniae [22]): 2 µg/mL; Ratio (Staphylococcus aureus [23]): 1 - 2; MBC (Staphylococcus aureus [24]): 4 to 8 µg/mL; MIC (Staphylococcus aureus [25]): 0.5 µg/mL; MIC (Enterobacteriaceae [26]): 8 µg/mL; MIC (Enterobacteriaceae [27]): 4 µg/mL; MIC (Staphylococcus aureus [28]): 1 µg/mL; MIC (Staphylococcus aureus [29]): 1 µg/mL
